ChEMBL document CHEMBL4680189, “Immunosuppressive properties of amino acid and peptide derivatives of mycophenolic acid” (Eur J Med Chem, 2020)
pEC50, pIC50: −log10 of the molar value. Calls of active or inactive are those of the source. No cut-off for these calls is given here. Where a SMILES comes first, the peptide text is derived from it. [ ]: non-standard residue; d: D form. The star is where a group is joined. Mycophenolyl = COc1c(C)c2c(c(O)c1C/C=C(\C)CCC(=O)*)C(=O)OC2; Arg(NO2) = N=C(NCCC[C@H](N)C(=O)O)N[N+](=O)[O-]; βAla = NCCC(=O)O

Tests used:
Jurkat [1] = assay: Immunosuppression-mediated antiproliferative activity against human Jurkat T cells assessed as inhibition of cell growth incubated for 48 hrs by VPD450 staining based flow cytometry; format: functional
Summary of the method: (§1)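 Cells stained with VPD450 (2 μL of 1 mM dye per 10-30×10^6 cells in 1 mL PBS, 15 min, 37 °C), washed. PBMC: 50×10^3 cells/well with anti-CD3/anti-CD28, serial compound dilutions, 72 h. Jurkat: 50×10^3 cells/well, 48 h. 37 °C, 5% CO2, triplicate. Dye dilution by flow cytometry; EC50 from curve fit.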

Jurkat [2] = assay: Immunosuppression-mediated cytotoxicity against human Jurkat T cells assessed as reduction in cell viability incubated for 48 hrs by MTT assay; format: cell-based
Summary of the method: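 Jurkat cells in RPMI-1640 with 10% FBS and P/S, 50×10^3 cells/well, exposed in triplicate to serial dilutions from 1 mg/mL (DMSO/medium) for 48 h at 37 °C, 5% CO2. MTT (5 mg/ml) then added for 3 h. Formazan dissolved in 0.4 N HCl–isopropanol, absorbance read at 570 nm. IC50 from curve fitting; viability at 1 mg/mL used where IC50 could not be reached.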

[3] = Selectivity index, ratio of IC50 for cytotoxicity against human PBMC by MTT assay to EC50 for antiproliferative activity against human PBMC by VPD450 staining based flow cytometry
Summary of the method: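 Ratio of the MTT cytotoxicity IC50 (72 h, stimulated PBMC) to the VPD450 antiproliferative EC50 (72 h, stimulated PBMC), both from fitted concentration-response curves.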

[4] = Selectivity index, ratio of IC50 for cytotoxicity against human Jurkat T cells by MTT assay to EC50 for antiproliferative activity against human Jurkat T cells by VPD450 staining based flow cytometry
Summary of the method: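 Jurkat IC50 from the 48 h MTT assay (50×10^3 cells/well, triplicate) divided by Jurkat EC50. […] Cells treated 48 h with serial dilutions, then dye dilution read by flow cytometry and fitted.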

PBMC = assay: Immunosuppression-mediated antiproliferative activity against anti-CD3/anti-CD28-stimulated human PBMC cells assessed as inhibition of cell growth incubated for 72 hrs in presence of GMP by VPD450 staining based flow cytometry; format: functional
Summary of the method: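 VPD450-stained PBMC, 50×10^3 cells/well, anti-CD3/anti-CD28 stimulation, serial compound dilutions plus GMP at 50 μM in the well. Incubated 72 h at 37 °C, 5% CO2, in triplicate. Proliferation read by flow cytometry as dye dilution and expressed relative to controls.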

[5] = Immunosuppression-mediated antiproliferative activity against anti-CD3/anti-CD28-stimulated human PBMC cells assessed as inhibition of cell growth incubated for 72 hrs by VPD450 staining based flow cytometry; format: functional; summary of the method: as §1
[6] = Immunosuppression-mediated cytotoxicity against anti-CD3/anti-CD28-stimulated human PBMC cells assessed as reduction in cell viability incubated for 72 hrs by MTT assay; format: cell-based
Summary of the method: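 PBMC from buffy coats of healthy donors, isolated on a Ficoll gradient with erythrocyte lysis. Plated at 50×10^3 cells/well with anti-CD3/anti-CD28, serial compound dilutions, in triplicate. Incubated 72 h, 37 °C, 5% CO2. MTT added for 3 h, formazan dissolved in acidified isopropanol (0.4 N HCl), A570 read. Three donors averaged; IC50 from curve fit.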

Jurkat [7] = assay: Immunosuppression-mediated cytotoxicity against human Jurkat T cells assessed as reduction in cell viability at 1 mg/ml incubated for 48 hrs by MTT assay relative to control; format: cell-based
Summary of the method: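 Jurkat cells (RPMI-1640, 10% FBS) plated at 50×10^3 cells/well and exposed to 1 mg/mL compound (1 mg in 20 μL DMSO, made up to 1 mL with medium). 48 h at 37 °C, 5% CO2, in triplicate. MTT (5 mg/mL stock) for 3 h, acidified isopropanol, A570. Viability calculated at that concentration.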

Jurkat [8] = assay: Immunosuppression-mediated antiproliferative activity against human Jurkat T cells assessed as inhibition of cell growth at 1 mg/ml incubated for 48 hrs by VPD450 staining based flow cytometry relative to control; format: functional; set-up: scale not given: the % may be the effect or the level left
Summary of the method: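 Jurkat cells stained with VPD450 (2 μL of 1 mM dye per 10-30×10^6 cells, 15 min, 37 °C) and plated at 50×10^3 cells/well. Compound added at the top concentration, 1 mg/mL (1 mg dissolved in 20 μL DMSO, made up to 1 mL with medium). 48 h at 37 °C, 5% CO2, in triplicate. Read by flow cytometry; […].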

Compound	pEC50 (Jurkat [1])	pIC50 (Jurkat [2])	Ratio IC50/EC50 [3]	Ratio IC50/EC50 [4]	Activity (PBMC)	pEC50 [5]	pIC50 [6]	Activity (Jurkat [7])	Activity (Jurkat [8])
CC[C@H](C)[C@H](NC(=O)CC/C(C)=C/Cc1c(O)c2c(c(C)c1OC)COC2=O)C(=O)O	5.64	4.13	2.3	33	inactive	5.05	4.68	–	–
COC(=O)C(NC(=O)CC/C(C)=C/Cc1c(O)c2c(c(C)c1OC)COC2=O)C(=O)OC	4.19	4.00	0.3	1.6	inactive	4.96	5.46	–	–
COc1c(C)c2c(c(O)c1C/C=C(\C)CCC(=O)N[C@H](C(=O)O)[C@@H](C)O)C(=O)OC2	4.08	4.37	0.7	0.5	inactive	3.93	4.09	–	–
COc1c(C)c2c(c(O)c1C/C=C(\C)CCC(=O)N[C@H](CCCNC(=N)N[N+](=O)[O-])C(=O)O)C(=O)OC2	2.98	–	0.7	–	inactive	3.23	3.37	75.14%	–
COC(=O)[C@H](CCCNC(=N)N[N+](=O)[O-])NC(=O)CC/C(C)=C/Cc1c(O)c2c(c(C)c1OC)COC2=O	4.65	3.46	0.2	16	inactive	4.11	4.85	–	–
COC(=O)C[C@H](NC(=O)CC/C(C)=C/Cc1c(O)c2c(c(C)c1OC)COC2=O)C(=O)OC	4.78	4.70	2.2	1.2	inactive	5.10	4.74	–	–
COC(=O)[C@@H](CCCNC(=N)N[N+](=O)[O-])NC(=O)CC/C(C)=C/Cc1c(O)c2c(c(C)c1OC)COC2=O	4.16	3.24	0.7	8.2	inactive	4.02	4.15	–	–
COc1c(C)c2c(c(O)c1C/C=C(\C)CCC(=O)N[C@@H](CCCNC(=N)N[N+](=O)[O-])C(=O)O)C(=O)OC2	2.92	–	2.2	–	inactive	3.88	3.55	59.12%	–
COc1c(C)c2c(c(O)c1C/C=C(\C)CCC(=O)N[C@@H](CC(=O)O)C(=O)O)C(=O)OC2	3.40	3.27	0.2	1.4	inactive	3.68	4.30	–	–
COC(=O)[C@H](NC(=O)CC/C(C)=C/Cc1c(O)c2c(c(C)c1OC)COC2=O)[C@H](C)O	4.85	3.94	7.3	8.3	inactive	5.05	4.16	–	–
COc1c(C)c2c(c(O)c1C/C=C(\C)CCC(=O)N[C@@H](C(=O)O)[C@H](C)O)C(=O)OC2	4.67	3.64	1	11	inactive	3.92	3.93	–	–
COC(=O)[C@H](CCCNC(=N)N[N+](=O)[O-])NC(=O)[C@@H]1CCCN1C(=O)[C@H](CCCCNC(=O)CN)NC(=O)[C@@H](NC(=O)CC/C(C)=C/Cc1c(O)c2c(c(C)c1OC)COC2=O)[C@@H](C)O (Mycophenolyl-TK(Gly)P[Arg(NO2)]-OMe)	2.99	–	1.1	–	–	3.23	3.20	53.4%	–
CC[C@H](C)[C@H](N)C(=O)NCCCC[C@H](NC(=O)[C@@H](NC(=O)CC/C(C)=C/Cc1c(O)c2c(c(C)c1OC)COC2=O)[C@@H](C)O)C(=O)N1CCC[C@H]1C(=O)N[C@@H](CCCNC(=N)N[N+](=O)[O-])C(=O)OC (Mycophenolyl-TK(Ile)P[Arg(NO2)]-OMe)	3.03	3.09	1.3	0.9	–	3.45	3.34	–	–
COC(=O)[C@H](CCCNC(=N)N[N+](=O)[O-])NC(=O)[C@@H]1CCCN1C(=O)[C@H](CCCCNC(=O)[C@@H](N)CC(C)C)NC(=O)[C@@H](NC(=O)CC/C(C)=C/Cc1c(O)c2c(c(C)c1OC)COC2=O)[C@@H](C)O (Mycophenolyl-TK(Leu)P[Arg(NO2)]-OMe)	3.10	–	1.2	–	–	3.26	3.16	67.04%	–
COC(=O)[C@H](CCCNC(=N)N[N+](=O)[O-])NC(=O)[C@@H]1CCCN1C(=O)[C@H](CCCCNC(=O)CCN)NC(=O)[C@@H](NC(=O)CC/C(C)=C/Cc1c(O)c2c(c(C)c1OC)COC2=O)[C@@H](C)O (Mycophenolyl-TK(βAla)P[Arg(NO2)]-OMe)	3.03	2.99	2.5	1.1	inactive	3.68	3.28	–	–
COC(=O)[C@@H](NC(=O)[C@H](CCCCNC(=O)[C@H](C)N)NC(=O)[C@@H]1CCCN1C(=O)[C@H](CCCNC(=N)N[N+](=O)[O-])NC(=O)CC/C(C)=C/Cc1c(O)c2c(c(C)c1OC)COC2=O)[C@@H](C)O (Mycophenolyl-[Arg(NO2)]PK(Ala)T-OMe)	3.08	–	4.5	–	inactive	3.77	3.12	53.9%	–
COC(=O)[C@@H](NC(=O)[C@H](CCCCNC(=O)CN)NC(=O)[C@@H]1CCCN1C(=O)[C@H](CCCNC(=N)N[N+](=O)[O-])NC(=O)CC/C(C)=C/Cc1c(O)c2c(c(C)c1OC)COC2=O)[C@@H](C)O (Mycophenolyl-[Arg(NO2)]PK(Gly)T-OMe)	–	2.96	1.5	–	–	3.25	3.06	–	56.72%
CC[C@H](C)[C@H](N)C(=O)NCCCC[C@H](NC(=O)[C@@H]1CCCN1C(=O)[C@H](CCCNC(=N)N[N+](=O)[O-])NC(=O)CC/C(C)=C/Cc1c(O)c2c(c(C)c1OC)COC2=O)C(=O)N[C@H](C(=O)OC)[C@@H](C)O (Mycophenolyl-[Arg(NO2)]PK(Ile)T-OMe)	–	–	3.5	–	–	3.82	3.27	52.48%	52.77%
COC(=O)[C@@H](NC(=O)[C@H](CCCCNC(=O)[C@@H](N)C(C)C)NC(=O)[C@@H]1CCCN1C(=O)[C@H](CCCNC(=N)N[N+](=O)[O-])NC(=O)CC/C(C)=C/Cc1c(O)c2c(c(C)c1OC)COC2=O)[C@@H](C)O (Mycophenolyl-[Arg(NO2)]PK(Val)T-OMe)	3.25	–	4.3	–	inactive	3.89	3.26	63.35%	–
COC(=O)[C@@H](NC(=O)[C@H](CCCCNC(=O)CCN)NC(=O)[C@@H]1CCCN1C(=O)[C@H](CCCNC(=N)N[N+](=O)[O-])NC(=O)CC/C(C)=C/Cc1c(O)c2c(c(C)c1OC)COC2=O)[C@@H](C)O (Mycophenolyl-[Arg(NO2)]PK(βAla)T-OMe)	–	3.10	3.8	–	–	3.81	3.23	–	75.89%
COc1c(C)c2c(c(O)c1C/C=C(\C)CCC(=O)O)C(=O)OC2 [MYCOPHENOLIC ACID]	6.52	4.22	4.6	228	–	7.52	6.85	–	–
